According to ChEMBL document CHEMBL1121573, “2-(Aminomethyl)phenols, a new class of saluretic agents. 1. Effects of nuclear substitution” (J Med Chem, 1980):

Key:
[1] = system: Rattus norvegicus; experiment: Oral diuretic activity was evaluated by measuring Na+ excretion in Rat at 9 mg/kg after […] (0-5 hr); type: ADME, organism-based, Urine; parameters: dose 9 mg/kg; settings: in vivo, ip
Method in brief: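 Female Charles-River rats (150–170 g) were kept overnight on a sugar diet with water ad libitum. Compound was dissolved in DMF, then diluted with water containing Tween 80 (3 drops/100 mL) to a final 4% DMF, and given po in 5.0 mL. Rats were housed three per metabolism cage. Urine from 0–5 h was analysed for Na+, K+ and Cl−, with concurrent placebo controls. Values are mequiv × 100 per cage, geometric mean of three cages per dose.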

[2] = system: Canis familiaris; experiment: Oral diuretic activity was evaluated by measuring Na+ excretion in dog at 10 mg/kg after ip administration (0-6 hr); type: ADME, organism-based, Canis lupus familiaris, Urine; parameters: dose 10 mg/kg, route intraperitoneal; settings: in vivo
Method in brief: (§1)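 Spontaneous urine was pooled with bladder urine collected by catheterization at 6 h. Volume was measured and Na+, K+ and Cl− were determined by standard methods. Values are geometric means.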

[3] = system: Canis familiaris; experiment: Oral diuretic activity was evaluated by measuring Na+ excretion in dog at 1 mg/kg after ip administration (0-6 hr); type: ADME, organism-based, Canis lupus familiaris, Urine; parameters: dose 1 mg/kg, route intraperitoneal; settings: in vivo; method in brief: as §1
[4] = system: Canis familiaris; experiment: Oral diuretic activity was evaluated by measuring K+ excretion in dog at 5 mg/kg after ip administration (0-6 hr); type: ADME, organism-based, Canis lupus familiaris, Urine; parameters: dose 5 mg/kg, route intraperitoneal; settings: in vivo; method in brief: as §1
[5] = system: Rattus norvegicus; experiment: Oral diuretic activity was evaluated by measuring Na+ excretion in Rat at 81 mg/kg […] (0-5 hr); type: ADME, organism-based, Urine; parameters: dose 81 mg/kg; settings: in vivo
[6] = system: Canis familiaris; experiment: Oral diuretic activity was evaluated by measuring Na+ excretion in dog at 5 mg/kg after ip administration (0-6 hr); type: ADME, organism-based, Canis lupus familiaris, Urine; parameters: dose 5 mg/kg, route intraperitoneal; settings: in vivo; method in brief: as §1
[7] = system: Canis familiaris; experiment: Salidiuretic activity in dog following i.v. dosing at 5 mg/kg; type: functional, Canis lupus familiaris, Urine; parameters: unit not given beside the values; settings: route intravenous
Method in brief: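 Conditioned female mongrel dogs, postabsorptive, got a 500 mL oral water load 1 h before pentobarbital anesthesia (30 mg/kg iv). After replicate 15-min control collections, compound was given as an iv stat injection.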

[8] = system: Rattus norvegicus; experiment: Oral diuretic activity was evaluated by measuring K+ excretion in Rat at 81 mg/kg after […] (0-5 hr); type: ADME, organism-based, Urine; parameters: dose 81 mg/kg
Method in brief: (§2)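 Female Charles-River rats (150–170 g) were kept overnight on a sugar diet with water ad libitum. Test substance was dissolved in DMF and diluted with water containing Tween 80 to a final 4% DMF vehicle, then given po in 5.0 mL. Rats were housed three per metabolism cage, and 0–5 h urine was assayed for Na⁺, K⁺ and Cl⁻ alongside concurrent placebo groups. Values are mequiv × 100 per cage, geometric means of three cages per dose.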

[9] = system: Rattus norvegicus; experiment: Oral diuretic activity was evaluated by measuring K+ excretion in Rat at 9 mg/kg […] (0-5 hr); type: ADME, organism-based, Urine; parameters: dose 9 mg/kg; method in brief: as §2
[10] = system: Canis familiaris; experiment: Oral diuretic activity was evaluated by measuring K+ excretion in dog at 10 mg/kg after ip administration (0-6 hr); type: ADME, organism-based, Canis lupus familiaris, Urine; parameters: dose 10 mg/kg, route intraperitoneal; settings: in vivo; method in brief: as §1
[11] = system: Canis familiaris; experiment: Oral diuretic activity was evaluated by measuring K+ excretion in dog at 1 mg/kg after ip administration (0-6 hr); type: ADME, organism-based, Canis lupus familiaris, Urine; parameters: dose 1 mg/kg, route intraperitoneal; settings: in vivo; method in brief: as §1
[12] = system: Rattus norvegicus; experiment: Evaluated for salidiuretic activity measured as sodium ion excretion in Rat, administered orally at a dose of 50 mg/kg; type: functional, Urine; parameters: unit not given beside the values; settings: route oral
Method in brief: (§3)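 Female Charles-River rats (150–170 g), overnight on sugar diet with water ad libitum. Compound dissolved in DMF, diluted with water containing Tween 80 (final 4% DMF), given po in 5.0 mL; concurrent vehicle placebo. Three rats per metabolism cage; 0–5 h urine analysed for Na+, K+, Cl-. Values: mequiv × 100 per cage, geometric means of three cages per dose; scored 0–6 by Na+.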

[13] = Compound administered orally at a dose of 5 mg/kg was evaluated for salidiuretic activity measured as sodium ion excretion in Rat; type: organism-based; parameters: dose 5 mg/kg; settings: Urine; method in brief: as §3
[14] = system: Rattus norvegicus; experiment: Compound administered orally at a dose of 81 mg/kg was evaluated for salidiuretic activity measured as sodium ion excretion in Rat; type: ADME, organism-based, Urine; parameters: dose 81 mg/kg, route oral; settings: in vivo, po; method in brief: as §3
[15] = system: Canis familiaris; experiment: Oral diuretic activity was evaluated by measuring Cl- excretion in dog at 5 mg/kg after […] (0-6 hr); type: ADME, organism-based, Canis lupus familiaris, Urine; parameters: dose 5 mg/kg, route intraperitoneal; settings: in vivo
[16] = system: Rattus norvegicus; experiment: Oral diuretic activity was evaluated by measuring K+ excretion in Rat at 27 mg/kg […] (0-5 hr); type: ADME, organism-based, Urine; parameters: dose 27 mg/kg; method in brief: as §2
[17] = Evaluated for salidiuretic activity measured as sodium ion excretion in Rat, administered orally at a dose of 16.5 mg/kg; type: organism-based; parameters: dose 16.5 mg/kg; settings: Urine; method in brief: as §3
[18] = system: Rattus norvegicus; experiment: Oral diuretic activity was evaluated by measuring Cl- excretion in Rat at 27 mg/kg […] (0-5 hr); type: ADME, organism-based, Urine; parameters: dose 27 mg/kg; settings: in vivo
[19] = system: Rattus norvegicus; experiment: Oral diuretic activity was evaluated by measuring Cl- excretion in Rat at 9 mg/kg […] (0-5 hr); type: ADME, organism-based, Urine; parameters: dose 9 mg/kg; settings: in vivo; method in brief: as §2
[20] = system: Canis familiaris; experiment: Oral diuretic activity was evaluated by measuring Cl- excretion in dog at 10 mg/kg after […] (0-6 hr); type: ADME, organism-based, Canis lupus familiaris, Urine; parameters: dose 10 mg/kg, route intraperitoneal; settings: in vivo
[21] = system: Rattus norvegicus; experiment: Maximum fall in mean arterial blood pressure was measured in SH rats when compound was administered at 3.75 mg/kg perorally; type: functional; settings: route oral
[22] = system: Rattus norvegicus; experiment: Maximum fall in mean arterial blood pressure was measured in SH rats when compound was administered at 30 mg/kg perorally; type: functional; settings: route oral
[23] = system: Rattus norvegicus; experiment: Maximum fall in mean arterial blood pressure was measured in SH rats when compound was administered at 7.5 mg/kg perorally; type: functional; settings: route oral
[24] = system: Rattus norvegicus; experiment: Oral diuretic activity was evaluated by measuring Cl- excretion in Rat at 81 mg/kg after po administration (0-5 hr); settings: in vivo

In the case of `NS(=O)(=O)c1cc(C(=O)O)c(NCc2ccco2)cc1Cl` [FUROSEMIDE], the Diuretic activity [1] is reported as 0.07, the Diuretic activity [2] is reported as 35 and the Diuretic activity [3] is reported as 11.4. The Diuretic activity [4] was 7.3, the Diuretic activity [5] was 2.44 and the Diuretic activity [6] was 28.2. It also gave a Diuretic activity [7] of 250, a Diuretic activity [8] of 0.77 and a Diuretic activity [9] of 0.14. For the same compound, the Diuretic activity [10] was 8.4, the Diuretic activity [11] was 4.1 and the Diuretic activity [12] was 2.4. It also gave a Diuretic activity [13] of 0.5, a Diuretic activity [14] of 2.9 and a Diuretic activity [15] of 37. It also gave a Diuretic activity [16] of 0.55, a Diuretic activity [17] of 1.4 and a Diuretic activity [18] of 2.13. The Diuretic activity [19] was 0.22, the Diuretic activity [20] was 43.8 and the MAP [21] was 12 mmHg. For the same compound, the MAP [22] was 12 mmHg, the MAP [23] was 10 mmHg and the Diuretic activity [24] was 3.7.
